The record followed here is ChEMBL document CHEMBL1641399, “Phytochemical investigations of Stemona curtisii and synthetic studies on stemocurtisine alkaloids” (2010).

Assay [1] deals with Acetylcholinesterase (Homo sapiens) (UniProt P22303).
The subject of the next assay is Candida albicans. The assay can be described thus: Antimicrobial activity against Candida albicans. In kind it is functional. Put shortly:
(§1)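 Antifungal test read as MIC (µg/mL), following a previously published procedure, with amphotericin B run as positive control.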

A further assay deals with Klebsiella pneumoniae. Description: Antimicrobial activity against Klebsiella pneumoniae. In kind it is functional.
Assay [2] concerns Staphylococcus aureus. Description: Antimicrobial activity against Staphylococcus aureus. The format is functional. In a few lines:
(§2)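 Antibacterial MIC determination in µg/mL against a bacterial panel that includes Streptococcus pyogenes, with gentamicin as positive control; otherwise run by a literature procedure.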

The subject of another assay is Cryptococcus neoformans. The assay can be described thus: Antimicrobial activity against Cryptococcus neoformans. The format is functional. Put shortly: as §1
For assay [3], the system named is Staphylococcus aureus. The assay can be described thus: Antimicrobial activity against methicillin-resistant Staphylococcus aureus. In kind it is functional. In a few lines: as §2
Another assay concerns Streptococcus pyogenes. Description: Antimicrobial activity against Streptococcus pyogenes. The format is functional. In a few lines: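 Antibacterial test read as MIC (µg/mL), following a previously published procedure, with gentamicin run as positive control.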
The subject of the next assay is Escherichia coli. Description: Antimicrobial activity against Escherichia coli. In kind it is functional.

Converted amounts (≈) assume the structure as drawn.

Acetylcholinesterase (Homo sapiens), sequence (P22303 whole entry): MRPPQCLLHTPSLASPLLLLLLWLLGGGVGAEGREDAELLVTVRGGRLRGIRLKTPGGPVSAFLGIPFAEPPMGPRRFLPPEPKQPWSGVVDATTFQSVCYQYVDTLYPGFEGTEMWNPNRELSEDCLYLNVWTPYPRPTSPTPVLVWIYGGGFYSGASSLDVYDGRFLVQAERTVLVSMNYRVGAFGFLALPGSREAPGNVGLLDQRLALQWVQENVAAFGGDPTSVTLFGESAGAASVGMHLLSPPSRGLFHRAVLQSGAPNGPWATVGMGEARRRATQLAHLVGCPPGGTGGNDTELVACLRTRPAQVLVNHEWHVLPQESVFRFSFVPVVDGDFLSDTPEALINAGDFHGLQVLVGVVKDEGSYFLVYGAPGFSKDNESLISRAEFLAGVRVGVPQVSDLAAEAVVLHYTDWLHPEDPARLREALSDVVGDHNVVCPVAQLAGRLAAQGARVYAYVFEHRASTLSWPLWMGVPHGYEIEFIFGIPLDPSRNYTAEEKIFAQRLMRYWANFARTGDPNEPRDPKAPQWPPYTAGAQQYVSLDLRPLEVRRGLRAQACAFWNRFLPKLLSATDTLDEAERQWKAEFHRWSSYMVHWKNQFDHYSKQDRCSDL

`CC/C=C/C12C3CC4C5[C@@H](C)/C(=C6/OC(=O)C(C)=C6OC)O[C@]5(O3)C1CCN42` (some centres undefined) had an MIC in assay [1] of 5 ng.
The same measure, in the same setting: under `CC[C@H](O)[C@@H]1CC[C@@H]2O[C@@]34CCC[N+]1([O-])[C@@H]2[C@H]3[C@H](C)/C(=C1/OC(=O)C(C)=C1OC)O4` (some centres undefined) stands 100 ng.
Consider `C[C@@H]1[C@H](O)[C@@H](C)/C=C/C=C/C=C/C=C/C=C/C=C/C=C/[C@H](O[C@@H]2O[C@H](C)[C@@H](O)[C@H](N)[C@@H]2O)C[C@@H]2O[C@](O)(C[C@@H](O)C[C@@H](O)[C@H](O)CC[C@@H](O)C[C@@H](O)CC(=O)O[C@H]1C)C[C@H](O)[C@H]2C(=O)O` [AMPHOTERICIN B], for which the MIC with Candida albicans, in the assay with Klebsiella pneumoniae, in the assay with Staphylococcus aureus [2], against Cryptococcus neoformans, in the assay on Staphylococcus aureus [3] and in the assay on Streptococcus pyogenes was 250 µg/mL (≈ 271 µM) throughout. This compound also displayed an MIC in the assay with Escherichia coli of 250 µg/mL (≈ 271 µM).
Take `COc1cc(-c2cc3c(O)cccc3o2)c(C)c(O)c1C` [STEMOFURAN E]: the MIC in the assay with Candida albicans, in the assay with Klebsiella pneumoniae, in the assay on Staphylococcus aureus [2], against Cryptococcus neoformans, with Staphylococcus aureus [3] and against Streptococcus pyogenes was 250 µg/mL (≈ 879 µM) each time. This compound returned an MIC against Escherichia coli of 250 µg/mL (≈ 879 µM).
With `COc1c(C)c(O)c(C)c(-c2cc3c(O)cccc3o2)c1C` [STEMOFURAN F], the MIC with Candida albicans, against Klebsiella pneumoniae, in the assay with Staphylococcus aureus [2], in the assay with Cryptococcus neoformans, with Staphylococcus aureus [3] and in the assay on Streptococcus pyogenes was 250 µg/mL (≈ 838 µM) throughout. Besides, the MIC with Escherichia coli came to 250 µg/mL (≈ 838 µM).
Consider `COc1cc(-c2cc3c(O)cccc3o2)c(C)c(OC)c1C` [STEMOFURAN J], for which the MIC against Candida albicans, in the assay with Klebsiella pneumoniae, against Staphylococcus aureus [2], in the assay on Cryptococcus neoformans, against Staphylococcus aureus [3] and against Streptococcus pyogenes was 250 µg/mL (≈ 838 µM) each time. Further, the MIC in the assay on Escherichia coli came to 250 µg/mL (≈ 838 µM).
For `COc1c(C)c(O)c(C)c(-c2cc3ccccc3o2)c1C` [STEMOFURAN K], the MIC in the assay on Candida albicans, with Klebsiella pneumoniae, against Staphylococcus aureus [2], in the assay on Cryptococcus neoformans, in the assay on Staphylococcus aureus [3] and against Streptococcus pyogenes was 250 µg/mL (≈ 885 µM) throughout. The compound also came in with an MIC in the assay with Escherichia coli of 250 µg/mL (≈ 885 µM).
As for GENTAMICIN, the MIC against Candida albicans, with Klebsiella pneumoniae, against Staphylococcus aureus [2], in the assay on Cryptococcus neoformans, against Staphylococcus aureus [3] and against Streptococcus pyogenes was 250 µg/mL in each case. In addition, in the assay with Escherichia coli, the MIC amounted to 250 µg/mL.
